The text below walks through data of ChEMBL document CHEMBL4673214, “Synthesis and antibacterial bioactivities of cationic deacetyl linezolid amphiphiles” (Eur J Med Chem, 2018).

What is called MIC is the lowest concentration that inhibits growth of the organism.

One data set deals with Staphylococcus aureus. Put plainly: Antibacterial activity against Staphylococcus aureus ATCC 29213 assessed as reduction in bacterial growth incubated for 16 to 20 hrs by CLSI-based broth microdilution method. The class given is functional. As to conditions: time 16-20 hrs. The procedure, abridged: (§1)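 Broth microdilution following CLSI, in cation-adjusted Mueller-Hinton broth. Inoculum from a 4-6 h culture (~10^8 CFU/mL), diluted to ~10^6 CFU/mL. Water stocks were serially diluted in MHB (256 to 0.5 µg/mL) and mixed 1:1 with the inoculum. Plates ran 16-20 h at 37 °C. MIC was read visually. Each concentration was tested in duplicate, and the experiment was repeated at least twice.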
(In general: Dilution methods test growth across graded concentrations, often in twofold steps.)

Another data set relates to Escherichia coli. Put plainly: Antibacterial activity against Escherichia coli ATCC 25922 assessed as reduction in bacterial growth incubated 16 to 20 hrs by CLSI-based broth microdilution method. It is filed as functional. The following applies: time 16-20 hrs. The procedure, abridged:
as §1

In the next data set the test system is Salmonella enterica. Put plainly: Antibacterial activity against Salmonella enterica ATCC 8387 assessed as reduction in bacterial growth incubated for 16 to 20 hrs by CLSI-based broth microdilution method. The class given is functional. The following applies: time 16-20 hrs. The procedure, abridged:
as §1

The test system of a further data set is Enterococcus faecalis. Put plainly: Antibacterial activity against Enterococcus faecalis ATCC 29212 assessed as reduction in bacterial growth incubated 16 to 20 hrs by CLSI-based broth microdilution method. The class given is functional. As to conditions: time 16-20 hrs. The procedure, abridged:
as §1

Data set [1] in a line: Solubility of the compound in water at room temperature. The following applies: buffer. It is filed as physicochemical.

With `CCCCCCCCC[N+](C)(C)CC(=O)NC[C@H]1CN(c2ccc(N3CCOCC3)c(F)c2)C(=O)O1.[Cl-]`, the minimum inhibitory concentration (MIC) in the data set on Staphylococcus aureus was 8 µg/mL; in the data set with Escherichia coli it was 32 µg/mL; in the data set on Salmonella enterica it was 32 µg/mL; in the data set with Enterococcus faecalis, 16 µg/mL. Besides, the solubility result in data set [1] is listed as “Soluble”.

Regarding `CCCCCCCCCN(C[C@H]1CN(c2ccc(N3CCOCC3)c(F)c2)C(=O)O1)C(=O)[C@@H](N)CCCCN.Cl.Cl`, the MIC in the data set with Staphylococcus aureus amounted to 16 µg/mL; in the data set with Escherichia coli it was 64 µg/mL; with Salmonella enterica, 64 µg/mL; with Enterococcus faecalis it was 16 µg/mL. In data set [1], the solubility entry was “Soluble”.

In the case of `CCCCCCCCN(C[C@H]1CN(c2ccc(N3CCOCC3)c(F)c2)C(=O)O1)C(=O)[C@@H](N)CCCCN.Cl.Cl`, the MIC in the data set with Staphylococcus aureus is 32 µg/mL; with Escherichia coli, 128 µg/mL; in the data set with Salmonella enterica it was 128 µg/mL; in the data set with Enterococcus faecalis it was 64 µg/mL. In addition, the solubility entry in data set [1] is listed as “Soluble”.

As to `CCCCCCCCCCN(C[C@H]1CN(c2ccc(N3CCOCC3)c(F)c2)C(=O)O1)C(=O)[C@@H](N)CCCCN.Cl.Cl`, the MIC with Staphylococcus aureus came out at 4 µg/mL; in the data set with Escherichia coli, 32 µg/mL; with Salmonella enterica, 32 µg/mL; in the data set on Enterococcus faecalis it was 8 µg/mL. The solubility entry in data set [1] is listed as “Soluble”.

Consider `CCCCCCCCN(C[C@H]1CN(c2ccc(N3CCOCC3)c(F)c2)C(=O)O1)C(=O)[C@@H](N)CCCN=C(N)N.Cl.Cl.Cl`, for which the MIC in the data set with Staphylococcus aureus was 16 µg/mL; in the data set with Escherichia coli it was more than 128 µg/mL; in the data set on Salmonella enterica it was more than 128 µg/mL; with Enterococcus faecalis it was 32 µg/mL. Further, the solubility entry in data set [1] is on record as “Soluble”.

`CCCCCCCN(C[C@H]1CN(c2ccc(N3CCOCC3)c(F)c2)C(=O)O1)C(=O)[C@@H](N)CCCCN.Cl.Cl`: the MIC is 128 µg/mL with Staphylococcus aureus, more than 128 µg/mL with Escherichia coli, more than 128 µg/mL with Salmonella enterica and 128 µg/mL in the data set on Enterococcus faecalis. Further, the solubility result in data set [1] is “Soluble”.

As to `CCCCCCCCCCN(C[C@H]1CN(c2ccc(N3CCOCC3)c(F)c2)C(=O)O1)C(=O)[C@@H](N)CCCN=C(N)N.Cl.Cl.Cl`, the MIC in the data set with Staphylococcus aureus was 8 µg/mL; in the data set on Escherichia coli it was 16 µg/mL; with Salmonella enterica, 32 µg/mL; in the data set on Enterococcus faecalis it was 8 µg/mL. The solubility result in data set [1] is listed as “Soluble”.
